Compounds with a hit are over-represented: about 2.1% of the library has one in this group of screens.
TLR4 MyD88 comp = TLR4-MyD88 interaction inhibition in cells. O00206+Q99836. actives 0.18% (n = 200,000). inhibition, % at 8.4 µM. HeLa CL3-4 TLR4/MyD88 BLA complementation, FRET ratio; in the data active = inhibition above about 25%;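 also: 0% = vehicle and 100% = reference inhibitor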
Target sequence (O00206 whole entry, looked up): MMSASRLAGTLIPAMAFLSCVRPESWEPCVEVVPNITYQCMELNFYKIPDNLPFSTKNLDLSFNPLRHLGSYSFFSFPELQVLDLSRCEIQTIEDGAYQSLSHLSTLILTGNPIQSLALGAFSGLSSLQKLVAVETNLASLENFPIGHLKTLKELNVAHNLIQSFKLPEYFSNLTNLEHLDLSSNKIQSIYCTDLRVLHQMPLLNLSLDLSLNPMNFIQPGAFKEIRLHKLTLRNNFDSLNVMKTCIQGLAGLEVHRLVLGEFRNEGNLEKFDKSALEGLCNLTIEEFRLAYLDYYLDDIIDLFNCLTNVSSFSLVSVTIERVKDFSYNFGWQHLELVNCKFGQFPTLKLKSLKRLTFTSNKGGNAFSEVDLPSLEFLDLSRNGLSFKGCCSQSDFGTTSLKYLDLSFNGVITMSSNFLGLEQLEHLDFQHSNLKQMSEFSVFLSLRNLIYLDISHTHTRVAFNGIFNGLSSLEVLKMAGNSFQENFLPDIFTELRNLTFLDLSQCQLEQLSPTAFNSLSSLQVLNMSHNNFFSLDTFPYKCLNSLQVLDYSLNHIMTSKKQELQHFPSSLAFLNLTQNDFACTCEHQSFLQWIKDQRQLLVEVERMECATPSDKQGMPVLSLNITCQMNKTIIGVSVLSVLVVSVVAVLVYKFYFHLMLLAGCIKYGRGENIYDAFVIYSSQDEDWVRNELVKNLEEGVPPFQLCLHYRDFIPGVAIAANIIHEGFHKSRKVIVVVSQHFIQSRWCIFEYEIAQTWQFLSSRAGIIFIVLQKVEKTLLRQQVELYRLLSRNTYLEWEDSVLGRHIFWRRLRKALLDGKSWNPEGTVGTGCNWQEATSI
Target sequence (Q99836 whole entry, looked up): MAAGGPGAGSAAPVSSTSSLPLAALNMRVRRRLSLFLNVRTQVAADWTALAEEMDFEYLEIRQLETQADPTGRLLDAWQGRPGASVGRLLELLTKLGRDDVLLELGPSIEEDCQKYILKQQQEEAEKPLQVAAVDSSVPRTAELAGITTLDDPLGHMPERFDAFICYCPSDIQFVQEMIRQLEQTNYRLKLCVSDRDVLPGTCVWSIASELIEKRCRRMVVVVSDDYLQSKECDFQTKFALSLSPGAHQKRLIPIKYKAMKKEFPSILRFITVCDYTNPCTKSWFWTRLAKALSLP
MC4R antag cAMP = antagonists of human melanocortin 4 receptor (MC4R) | P32245 | MC4R-expressing cells, MTII-stimulated cAMP, LANCE TR-FRET | inhibition, % at 6.5 µM | actives 0.48% (n = 360,000);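 active = inhibition above its plate's cutoff, the mean of tested wells on that plate plus 3 SD, cut at about 29% in these data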;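 also: 0% = Melanotan II alone and 100% = Melanotan II plus saturating MCL0020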
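Material: U2OS-MC4R stable cell line | Reagent: Melanotan II challenge after compound preincubation | Doses: One concentration, 6.5 µM nominal | Incubation: 30-min compound preincubation, 1-h Melanotan II challenge, 1-h detection, room temperature | Signal: TR-FRET cAMP assay | Replicates: One well per compound, no replicates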
MIN6 prolif = MIN6 beta-cell proliferation induction; MIN6 cells proliferation, ATPlite luminescence, 48 h; cells starved in 0.2% serum; 100% = growth in 10% serum; proliferation, % at 10 µM; actives 0.29% (n = 330,000); AID 2380;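 active = compounds whose signal lies at least 3.5 SD above the mean of all wells on their plate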;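 also: 0% = DMSO-treated cells in low-serum medium and 100% = 10% serum control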
TLR9-MyD88 block = inhibitors of human TLR9-MyD88 binding; Q9NR96+Q99836; CHO BLA complementation TLR9-MyD88, CCF4 FRET ratio; inhibition, % at 4.98 µM; actives 0.21% (n = 340,000);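 active = inhibition above the mean over all tested compounds plus 3 SD, cut at about 21% in these data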;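 also: 0% = DMSO only wells and 100% = clavulanate BLA inhibitor control wells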
NOD2-RIPK2 inh = inhibitors of human NOD2-RIPK2 interaction | CHO BLA complementation NOD2-RIPK2, CCF4 ratio | inhibition, % at 4.98 µM | actives 0.38% (n = 360,000) | AID 624267; in the data active = inhibition above about 21%;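 also: 0% = vehicle only and 100% = reference blocker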
MC4R barr agon = agonists of human melanocortin 4 receptor (MC4R) beta-arrestin; activation, % at 8.9 µM; AID 540308; actives 0.98% (n = 360,000); U2OS MC4R beta-arrestin complementation, luminescence; percent of melanotan II response, DMSO zero;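 active = activation above a per-plate cutoff, the mean activation of sample wells on that plate plus 3 SD, cut at about 8% in these data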
MC4R barr ag = human MC4R beta-arrestin agonism confirmation; shares compounds with MC4R barr agon; activation, % at 8.9 µM; U2OS MC4R beta-arrestin recruitment, luminescence; scaled DMSO 0%, Melanotan II 100%; actives 31% (n = 2,400);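 active = mean activation across replicates above the hit cutoff set in the earlier primary screen, cut at about 8% in these data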
MOR-DOR barr ag = counter-screen for MC4R agonists: agonists of mu-delta opioid heterodimer; AID 602194; U2OS PathHunter beta-arrestin, beta-gal luminescence; percent of deltorphin B response, DMSO zero; activation, % at 9.2 µM; shares compounds with MC4R barr agon; actives 5.8% (n = 2,400);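 active = mean activation across replicates exceeds the hit threshold derived in the earlier primary screen, cut at about 18% in these data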;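 also: 100% = deltorphin B at 0.9 µM final and 0% = DMSO alone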
The depositor's hits bear a star; / = no result given; ! = repeats disagree.

SMILES	TLR4 MyD88 comp	MC4R antag cAMP	MIN6 prolif	TLR9-MyD88 block	NOD2-RIPK2 inh	MC4R barr agon	MC4R barr ag	MOR-DOR barr ag
NNC(=O)c1ccc(OCC2CC(c3ccc(Cl)cc3)=NO2)cc1 (configuration not stated)	/	10	-1	-6	-6	12*	0	5
Cc1nc(Nc2ccc(F)cc2)nc(Nc2ccc(F)cc2)c1[N+](=O)[O-]	/	10	-2	-8	0	13*	5	3
COc1ccccc1CNS(=O)(=O)c1ccc(-c2cnc(C3CC3)o2)cc1	/	-17	-3	11	9	-3	/	/
CCCCC(=O)Nc1cccc(NC(=S)NC(=O)COc2ccccc2Cl)c1	-16	2	0	16	-6	18*	13*	2
COc1cccc(-c2cnc3c(NC=O)cc(-c4ccoc4)cn23)c1	/	-2	/	/	0	44*	34*	0
Cc1ccc(S(=O)(=O)NCc2ccccc2)cc1C(=O)N(C)CC(=O)Nc1c(Cl)cccc1Cl	/	4	-2	-6	-2	-5	/	/
COc1cc(SC#N)ccc1N=Cc1c(C)[nH]n(-c2ccc(C)c(C)c2)c1=O	-7	4	-5	-3	-24	12*	9.3*	15
COc1cccc(NCc2cc3c(C(C)(C)C)nn(-c4ccccc4)c3[nH]c2=O)c1	8	4	-4	9	-12	13*	0	7
COc1ccccc1C(CNc1nc(C(F)(F)F)nc2ccccc12)N(C)C (configuration not stated)	/	-2	-3	-18	-11	0	/	/
COc1ccc(C(=O)OCc2cc3cccc(C)c3[nH]c2=O)cc1	4	5	-1	-3	-1	15*	2	14
O=C(COC(=O)c1nn(-c2ccccc2C(F)(F)F)cc1O)c1ccc(OC(F)F)cc1	/	0	4	9	0	11*	2	2
CCCCCCCCCCOC(=O)Cn1c(COc2ccccc2)[n+](C)c2ccccc21	/	-4	-5	-3	0	18*	29*	23*
COc1ccc(C=O)cc1COc1ccc(F)cc1F	5	11	-2	-3	-6	-1	/	/
COc1ccc(/C=C2/SC(=S)N(Cc3ccccc3)C2=O)cc1O	/	7	-7	6	-4	12*	8	5
O=C(NCC(c1ccco1)N1CCc2ccccc21)C(=O)Nc1ccccc1 (configuration not stated)	/	6	-4	-2	1	11*	1	4
O=C(COC(=O)/C=C/c1ccccc1Cl)NCCc1ccc(Cl)cc1Cl	7	17	0	-10	-6	9.9*	1	3
O=C(CN(C(=O)c1csnn1)c1ccc(Br)cc1)NC1CCCCC1	/	10	1	2	-10	0	/	/
O=C(Nc1cccc(Oc2ccccc2)c1)c1ccc(-n2cncn2)c2ccoc12	/	9	/	/	-3	2	/	/
CSc1nc2nccc(-c3ccc(-c4ccccc4)cc3)n2n1	1	20	-4	-7	-6	11*	1	4
COc1ccc(C(=O)/C=C/c2cn(CC(O)CN3CCOCC3)c3ccccc23)cc1 (configuration not stated)	0	5	/	11	19	-2	/	/
O=C(CSc1ncnc2c1cnn2-c1ccccc1)Nc1ccccc1	-1	14	-4	-6	5	18*	5	5
O=[N+]([O-])c1ccc(Cl)c(/C=N/n2c(-c3ccncc3)n[nH]c2=S)c1	/	11	-4	-8	-11	2	/	/
CCN(C(=O)COc1ccc2ccc(=O)oc2c1)C1CCCCC1	/	8	-5	10	-13	0	/	/
COc1ccc(Cl)cc1-c1cc(C(=O)Nc2ccc(F)cc2)[nH]n1	/	2	/	/	-7	16*	0	9
O=C(CC(=O)N1CCOCC1)N1CCOCC1	/	7	/	-2	5	-2	/	/
SMILES	TLR4 MyD88 comp	MC4R antag cAMP	MIN6 prolif	TLR9-MyD88 block	NOD2-RIPK2 inh	MC4R barr agon	MC4R barr ag	MOR-DOR barr ag
CCOC(=O)Cc1ccc(Nc2nc(NCc3cccs3)nc3ccsc23)cc1	/	-3	/	/	-22	15*	-4	5
COc1ccc(NC(=O)Cn2cnc3c(cnn3-c3ccc(C)c(C)c3)c2=O)c(OC)c1	-14	0	4	-8	-2	12*	15*	7
Cc1cc(C(=O)CSc2nnc(-c3ccncc3)n2-c2ccccc2)c(C)n1C	-13	1	-1	-5	-3	-1	/	/
O=C(CNC(=S)NC(=O)c1ccc(Cl)cc1)c1ccccc1	-5	-1	2	3	-6	12*	2	3
CN(C)Cc1c(C(=O)N/N=C/C=C/c2ccccc2)nnn1-c1nonc1N	/	-7	1	6	-9	-3	/	/
COc1cc(F)ccc1-c1csc(C(O)c2ccc(F)cc2)n1 (configuration not stated)	/	5	/	/	-1	14*	-1	8
CC(=O)Oc1ccc2c(=O)c(/C=N/c3cc(=O)[nH]c(=S)[nH]3)coc2c1	/	-20	-1	-2	-10	0	/	/
Cc1ccc2nc(-c3ccc(NC(=O)CN4C(=O)NC(C)(c5ccc(OC(F)F)cc5)C4=O)cc3)sc2c1 (configuration not stated)	-7	21	-5	1	-2	18*	7	6
OC(c1ccc(-c2ccccc2)cc1)c1ncc(-c2ccc(F)cc2)[nH]1 (configuration not stated)	/	8	/	/	-1	10*	7	15
O=C(CSc1nnnn1-c1ccccc1)Nc1nsc(-c2ccc(Cl)cc2)n1	10	7	-3	0	-14	16*	5	4
O=C(COc1ccccc1[N+](=O)[O-])Nc1ccc(NC(=O)c2cc3ccccc3o2)cc1	0	-4	-6	-24	-2	3	/	/
Cc1cc(C)nc(-n2nc(C)cc2NC(=O)CNCc2ccccc2)n1	-15	0	-1	5	-8	0	/	/
Cc1ccc(C(=O)NCCc2nnc(SCC(=O)Nc3nc(-c4ccccc4)cs3)n2C)cc1	-3	-4	-2	-4	-6	21*	8.9*	3
COc1ccccc1CC(=O)Nc1ccc(-c2noc(COc3ccc(Br)cc3)n2)cc1	-1	9	-3	-7	-2	26*	8	19*
O=C(CCc1ccccc1)c1ccc2c(c1)OCCCO2	4	-2	0	-10	-2	0	/	/
CC(=O)Nc1ccc(N(C(=O)Cc2c[nH]c3ccccc23)C(C(=O)NC2CCCCC2)c2ccco2)cc1 (configuration not stated)	3	5	0	7	-7	-2	/	/

Compound activity deposited in PubChem BioAssay by several laboratories.
